Wee1 degr inh: Wee1 degradation inhibitors, primary screen, cell-based, HeLa, Wee1K328M-luciferase, luminescence. HeLa Luc-Wee1K328M stability; 100% = proteasome inhibitor MG132 effect. AID 1321, 2008. Wee1-like protein kinase (Homo sapiens), P30291. 1.2% of 220,000 active. reporter increase, % at 5 µM;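 active = activation above the mean of all tested compounds plus 3 SD, set per screening run, cut at about 8.8% in these data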;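 also: cells exposed to compound for 20 h before luminescence read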
Target sequence (P30291 whole entry K328M): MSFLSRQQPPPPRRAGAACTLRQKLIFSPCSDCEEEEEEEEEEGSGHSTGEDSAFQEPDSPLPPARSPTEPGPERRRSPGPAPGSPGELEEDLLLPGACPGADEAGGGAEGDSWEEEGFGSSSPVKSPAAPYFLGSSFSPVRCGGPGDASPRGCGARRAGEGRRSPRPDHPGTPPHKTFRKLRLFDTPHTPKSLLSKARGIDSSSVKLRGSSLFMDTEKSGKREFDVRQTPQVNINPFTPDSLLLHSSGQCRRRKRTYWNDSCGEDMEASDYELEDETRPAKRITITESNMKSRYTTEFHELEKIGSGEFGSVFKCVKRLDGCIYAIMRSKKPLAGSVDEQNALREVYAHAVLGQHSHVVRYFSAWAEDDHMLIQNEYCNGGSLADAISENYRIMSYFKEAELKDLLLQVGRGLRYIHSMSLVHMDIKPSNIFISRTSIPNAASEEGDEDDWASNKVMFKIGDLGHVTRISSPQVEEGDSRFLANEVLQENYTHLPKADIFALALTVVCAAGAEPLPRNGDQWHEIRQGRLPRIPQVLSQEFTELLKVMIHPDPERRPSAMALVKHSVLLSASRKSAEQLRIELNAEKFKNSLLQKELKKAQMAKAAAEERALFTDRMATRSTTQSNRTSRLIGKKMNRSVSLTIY
FLuc inhib CS: firefly luciferase enzyme inhibitors, primary screen, artefact control for luciferase-based inhibitor screens, biochemical, luminescence, ATPLite; 10 min; inhibition, % at 10 µM; 1.5% of 200,000 active; AID 1006, 2008;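 active = inhibition above about 50% when tested at 10 µM, limit read from the data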
FLuc act counter: FLuc activators, initial screening, artefact control for FLuc-dependent activation tests, biochemical, ATPlite luminescence | Luciferin 4-monooxygenase (Photinus pyralis), P08659 | ATPlite luciferase biochemical, 10 min; 0 = ATP-free wells, 1 = DMSO control | activation factor at 10 µM | 200,000 tested, under 10 active;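 active = luciferase activation factor, scaled between plate controls, of at least 2 with compound at 10 µM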
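Assay system – cell-free luciferase reagent · Medium – PBS-based ATP solution · Dosing – test compounds dosed from 2 mM stocks in 100% DMSO · Timing – 10 min, room temperature · Technique – light output (luminescence) · Measure – luminescence gain marking luciferase activators · Controls – No-ATP low control, compound-free enzyme-plus-ATP high control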
PKD1 inh: inhibitors of human PKD1 kinase, biochemical, fluorescence polarization; 0.056% of 200,000 active; PKD1 kinase fluorescence polarization assay; Serine/threonine-protein kinase D1 (Homo sapiens), Q15139; inhibition, % (test concentration not listed); AID 797, 2007; in the data active = inhibition above about 50%
PPC-1+TRAIL kill: compounds killing PPC-1 cancer cells with TRAIL present, primary screen, TRAIL potentiator project, ATPLite luminescence, uHTS; PPC-1 cells + TRAIL, ATPLite viability luminescence; cell killing (% activity), % at 4 µM or 5 µM; 0.41% of 220,000 active; AID 1443, 2008;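 active = cell killing above 50% in the first pass at 4 µM, then a duplicate retest at 5 µM averaging 50% or more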
C8 TRAIL sens: viability loss with TRAIL in NB7+C8 cells, primary screen, TRAIL sensitizer project, cell-based, ATPlite luminescence | inhibition (viability loss, TRAIL sensitization), % at 10 µM | 1% of 360,000 active | AID 624354, 2012;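 active = compounds causing at least 50% loss of cell viability in the single-dose screen, relative to plate controls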
A number is an active result; – = inactive; · = not tested or not shown. In the library only some 2.2% were active in any assay of this set; here they are far more common.

SMILES | Wee1 degr inh | FLuc inhib CS | FLuc act counter | PKD1 inh | PPC-1+TRAIL kill | C8 TRAIL sens
CNC(=O)c1cc2c(ccc3ccccc32)o1 | – | – | – | – | – | –
CCCOc1ccc(-c2cn3ccccc3n2)cc1[N+](=O)[O-] | – | 78 | – | – | – | 62
CC(C)CCCCCCCCCCCCC(=O)NCC(=O)NC1C(O)C(O)C(Nc2ncnc3nc[nH]c23)OC1C(O)CO (stereo not given) | · | · | · | · | · | 65.1
COc1ccc(Cl)cc1C(=O)Nc1nc(C)cc(C)n1 | · | · | · | · | · | –
O=S1(=O)CCOC[C@H](Cc2ccccc2)N1Cc1cccc(C(F)(F)F)c1 | · | · | · | · | · | –
CCOC(=O)N1CCN(C2OC(=O)c3ccccc32)CC1 (stereo not given) | 9.7 | – | – | – | – | –
CC1CCC(NC(=O)COc2ccccc2C(N)=O)CC1 (stereo not given) | – | – | – | – | – | –
CC(=C/c1ccccc1)/C=N/NC(=O)c1ccc2nc[nH]c2c1 | – | 82 | – | – | – | –
O=C(NNC(=S)Nc1cccc(C(F)(F)F)c1)c1cccc(Cl)c1 | – | – | – | – | – | –
Oc1ccccc1C=Nc1ccccc1-c1nc2ccccc2[nH]1 | – | – | – | – | – | 52.5
O=C(O/N=C1\CCCc2ccccc21)c1cccc(Cl)c1 | – | – | – | – | – | –
COc1cc(/C=N/NC(=O)c2cc(-c3c(C)nn(-c4ccccc4)c3C)n[nH]2)ccc1O | – | – | – | – | – | –
CC(=NCc1cccnc1)C1=C(O)c2ccccc2C1=O | – | – | – | – | – | –
CC(NC(=S)Nc1ccccc1Cl)C(c1ccccc1)N1CCOCC1 (stereo not given) | 9.2 | – | – | – | – | –
Oc1ccc(/C=N/NC(=S)Nc2cccnc2)c(O)c1 | – | – | – | – | – | 79.7
Cc1cccc(-n2c(=S)[nH]c3c(oc4ccccc43)c2=O)c1 | – | – | – | – | – | –
CC(C)NS(=O)(=O)c1ccc(CCC(=O)NCc2ccncc2)cc1 | 9.5 | – | – | – | – | –
O=C(Nc1ccc2c(c1)OCCO2)c1cccs1 | – | 69.6 | – | – | – | –
Cc1ccc(C(=O)Nc2cccc(C(=O)O)c2)cc1 | – | 62.1 | – | – | – | ·
CCOc1cc(C(=O)N(C)CC(=O)Nc2cccc3ccccc23)ccc1OC | · | · | · | · | · | –
CC1(C)N=C(N)N=C(N)N1c1cc(Cl)ccc1Cl | · | · | · | · | · | –
O=C(CCC1CCCN(C(=O)c2ccsc2)C1)NCc1ccc(F)c(F)c1 (stereo not given) | – | – | – | – | – | –
COc1ccc(-c2cn3cccc(C)c3n2)cc1Br | – | 57 | – | – | – | –
Cc1cc(C(=O)COC(=O)c2ccc[nH]c2=O)c(C)n1C1CC1 | – | 64 | – | – | – | –
Oc1ccc(/C=N/NC(=S)Nc2cccnc2)c(O)c1O | – | · | · | · | – | –
SMILES | Wee1 degr inh | FLuc inhib CS | FLuc act counter | PKD1 inh | PPC-1+TRAIL kill | C8 TRAIL sens
O=C(NCc1ccc2c(c1)OCO2)C1CC(c2ccc(Cl)cc2)=NO1 (stereo not given) | 8.8 | – | – | – | – | –
CC1CCN(c2ccc(-c3cccc(NC(=O)C(F)(F)F)c3)nn2)CC1 | · | · | · | · | · | 97
Cc1ncsc1C(=O)Nc1nc2c(s1)CC(C)CC2 (stereo not given) | 9.6 | 58 | – | – | – | –
Cc1cc([N+](=O)[O-])nn1CCCC(=O)Nc1cccc(Cl)c1Cl | – | – | – | – | – | –
O=C(O)Cn1cnc2ccccc2c1=O | 9.6 | – | – | – | – | –
COc1cc(OC)cc(-c2nc3ccccc3c(=O)o2)c1 | – | – | – | – | – | –
O=c1cc(-c2ccc(O)c(O)c2)oc2c1ccc1ccccc12 | · | · | · | · | · | –
O=C(N/N=C/c1cccs1)c1ccc2ncccc2c1 | – | – | – | – | – | –
c1ccc2c(Nc3nnc(-c4ccncc4)s3)cccc2c1 | – | 52.5 | – | – | – | –
NC(=O)c1ccccc1N/C=C/C(=O)c1ccccc1 | – | 89 | – | – | – | 57
O=c1c(-c2nc3ccccc3s2)cccn1Cc1ccccc1 | 9.0 | – | – | – | – | –
Cc1ccc(CNS(=O)(=O)c2ccc3c(c2)NC(=O)C(C)S3)cc1 (stereo not given) | · | · | · | · | · | –
CC(=O)NC(=S)Nc1ccccc1N1CCN(C(=O)c2ccccc2)CC1 | – | – | – | – | – | –
Cc1cccc(NC(=O)c2ccc(OC3CSC3)cc2)c1 | – | 80.2 | – | – | – | –
CCOC(=O)C1=C(C)NC(=S)NC1c1ccsc1 (stereo not given) | – | – | – | – | – | –
Cc1ccc(CCNC(=O)CC(C)CC2=NS(=O)(=O)c3ccccc3N2)cc1 (stereo not given) | · | · | · | · | · | –
O=C(N/N=C/C(Br)=C\c1ccccc1)c1ccc2nc[nH]c2c1 | – | – | – | – | – | –
O=C(Nc1ccc(CN2CCOCC2)cc1)c1cc2ccccc2o1 | 10.3 | 60.3 | – | – | – | –
Cc1cc(C(=O)OCC(=O)NCc2ccco2)c(C)n1-c1ccc(F)cc1 | – | – | – | – | – | –
CN(C(=O)c1ccc(NC(=O)Cc2cccc(NC(=O)C3CCN(C(=O)c4ccccc4)CC3)c2)cc1)C1CCCC1 | · | · | · | · | · | –
CCc1ccc(/C=C2\SC(=S)N(CCCC(=O)NCCCN3CCOCC3)C2=O)cc1 | · | · | · | · | · | 75.5
Cc1ccc(NC2=Nc3ccccc3CS2)cc1 | – | 69 | – | – | – | 55
CCCc1nc2ccc(C)cn2c1Cc1ccsc1 | · | · | · | · | · | –
CCn1c(-c2cc(-c3cccc(OC)c3)nc3ccccc23)n[nH]c1=S | – | – | – | – | – | –
O=c1cc(-c2ccccc2)cc(-c2ccccc2)n1O | · | · | · | · | · | –
SMILES | Wee1 degr inh | FLuc inhib CS | FLuc act counter | PKD1 inh | PPC-1+TRAIL kill | C8 TRAIL sens
CCOC1=C2CN(S(=O)(=O)c3ccc(C)cc3)CC[C@@H]2N(S(=O)(=O)c2ccc(C)cc2)[C@H](c2ccccc2)C1 | · | · | · | · | · | –
Cc1ccc(-n2nnc(-c3cnc4ccccc4c3)n2)cc1 | – | 53.5 | – | – | – | –
O=c1[nH]c(-c2ccncc2)nc2ccccc12 | – | – | – | – | – | –
O=C(COc1ccc(Br)cc1Br)NC(=S)Nc1cccc(CO)c1 | 11 | – | – | – | – | –
Cc1ccc(NC(=O)n2ncc3c(C)cccc32)cc1F | · | · | · | · | · | –
Cc1cc(C)cc(N(CCC#N)C(=O)CSC2=Nc3ccccc3C3CC=NN23)c1 (stereo not given) | 9.9 | – | – | – | – | –
CC(C)CN(CC(C)C)C(=O)COc1ccccc1C(N)=O | 9.9 | – | – | – | – | –
O=c1cc(-c2ccccc2)oc2ccc3ccccc3c12 | · | · | · | · | · | 88.3
CC(C)(C)NC(=O)COC(=O)c1ccccc1OCC(=O)Nc1ccc(Br)cc1 | – | 64 | – | – | – | –
